Experiment [1] concerns Legionella pneumophila. Description: Antibacterial activity against Legionella pneumophila Corby by microtiter plate assay. It is filed as functional. The essentials: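 Broth microdilution MIC in liquid medium in microtiter wells. Legionella pneumophila Corby grown in YEB medium (10 g ACES, 10 g yeast extract per 1000 mL water, pH 6.9, plus supplements). Value reported as the minimum inhibitory concentration.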

Experiment [2] concerns Priestia megaterium. Kind of experiment: Antibacterial activity against Bacillus megaterium by microtiter plate assay. It is filed as functional, organism-based. The essentials:
(§1)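 Minimum inhibitory concentration determined in liquid medium in microtiter wells.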

In experiment [3] the test system is Escherichia coli. Description: Antibacterial activity against Escherichia coli K-12 by microtiter plate assay. The class given is functional, organism-based. The essentials:
as §1

In experiment [4] the test system is Microbotryum violaceum. Description: Antifungal activity against Microbotryum violaceum assessed as zone of inhibition measured as radius at 50 ug by agar diffusion assay. The note with it: for zone of inhibition at 50 µg/disc: read-out: IZ. The class given is functional. The essentials: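 Samples at 1 mg/mL in acetone; 50 μg applied to a 9 mm sterile filter disk on MPY agar. The plate was then sprayed with a Microbotryum violaceum suspension and incubated at 20 °C. The inhibition zone radius was measured in mm from the disk centre.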

We go through 12 compounds from ChEMBL document CHEMBL1764948, “Diversonol and blennolide derivatives from the endophytic fungus Microdiplodia sp.: absolute configuration of diversonol” (2011).

Usually MIC stands for the smallest concentration in the dilution series that meets the test's criterion for growth inhibition. Read a low MIC as greater potency.

In brackets after ≈: the same amount, converted by molar mass. Activity calls are given as the source filed them.

For `C[C@H]1Oc2cccc(O)c2C(=O)[C@@H]1O`, it took 1000 µg/mL (≈ 5.15 mM) to inhibit growth in experiment [1] (MIC). For the same compound, the outcome in experiment [2] and in experiment [3] was inactive.
Take `CC(C)=O` [ACETONE]: the zone of inhibition at 50 µg/disc in experiment [4] came to 0 mm.
For the compound `C[C@@H]1C[C@@H]([C@H](O)CC2CC(=O)NC(=O)C2)C(=O)[C@@H](C)C1` [CYCLOHEXIMIDE], the zone of inhibition at 50 µg/disc in experiment [4] is 50 mm.
On to `Cc1cc(O)c2c(c1)O[C@@]1(C)[C@@H](O)CC[C@H](O)[C@]1(O)C2=O` [DIVERSONOL], for which the zone of inhibition at 50 µg/disc in experiment [4] was found to be 0 mm. In experiment [1], the lowest concentration to inhibit growth (MIC) was 1000 µg/mL (≈ 3.4 mM). The result in experiment [2] and in experiment [3] was inactive.
For the compound `CC(C)[C@@H](C)/C=C/[C@@H](C)[C@H]1CC[C@H]2C3=CC=C4C[C@@H](O)CC[C@]4(C)[C@H]3CC[C@]12C` [ERGOSTEROL], the outcome in experiment [4], in experiment [2] and in experiment [3] was inactive. The compound further showed a minimal inhibitory concentration (MIC) in experiment [1] of 250 µg/mL (≈ 0.63 mM).
In the case of `NC[C@H]1O[C@H](O[C@H]2[C@H](O)[C@@H](O[C@H]3O[C@H](CO)[C@@H](O)[C@H](N)[C@H]3O)[C@H](N)C[C@@H]2N)[C@H](O)[C@@H](O)[C@@H]1O` [KANAMYCIN], the MIC in experiment [1] is 12.5 µg/mL (≈ 0.0258 mM).
Turning to `COC1=CC(=O)[C@@H](O)[C@@]2(O)C(=O)c3c(O)cc(C)cc3O[C@]12C` [MICRODIPLODIASOLOL], the zone of inhibition at 50 µg/disc in experiment [4] is 6 mm. In addition, the MIC in experiment [1] stood at 1000 µg/mL (≈ 3.12 mM). Moreover, the outcome in experiment [2] and in experiment [3] was inactive.
`C[C@@]12Oc3cc(CO)cc(O)c3C(=O)[C@@]1(O)[C@@H](O)CC[C@@H]2O` [MICRODIPLODIASOL] had an MIC in experiment [1] of 125 µg/mL (≈ 0.403 mM). The result in experiment [2] and in experiment [3] was inactive.
As to `C[C@]1([C@H]2CCC(=O)O2)CC(=O)c2c(O)cc(O)cc2O1` [MICRODIPLODIASONE], the zone of inhibition at 50 µg/disc in experiment [4] was found to be 0 mm. The same compound gave an MIC in experiment [1] of 1000 µg/mL (≈ 3.59 mM). Besides, the outcome in experiment [2] and in experiment [3] was inactive.
Turning to `CC1(C)S[C@@H]2[C@H](NC(=O)Cc3ccccc3)C(=O)N2[C@H]1C(=O)O` [PENICILLIN G], the zone of inhibition at 50 µg/disc in experiment [4] is 0 mm.
For `CN(C)[C@@H]1C(O)=C(C(N)=O)C(=O)[C@@]2(O)C(O)=C3C(=O)c4c(O)cccc4[C@@](C)(O)[C@H]3C[C@@H]12` [TETRACYCLINE], the zone of inhibition at 50 µg/disc in experiment [4] turned out to be 0 mm.
Consider NYSTATIN, for which, in experiment [4], the inhibition zone (IZ) was determined as 20 mm.
